ChEMBL document CHEMBL5058577, “EUbOPEN Chemogenomics Library 2 (Multiplex)” (2022)

Test system: U2OS
Assay: Multiplex assay against U2OS
Format: toxicity, cell-based
Conditions: human
Procedure, shortened: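 On a CQ1 microscope at 37°C and 5% CO2, live cells were imaged after compound addition. They had been stained at seeding with Hoechst33342, BioTracker Green Microtubule Cytoskeleton Dye, MitoTracker Red and Annexin V Alexa Fluor 680. CellPathfinder machine-learning gating assigned cells to Hoechst high-intensity objects or normal cells, normal cells to healthy, pyknosed or fragmented nuclei, and pyknosed cells to mitotic or apoptotic. Tubulin, mitochondrial-mass and membrane-permeability phenotypes are per cents of healthy-nucleus cells.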

[1] = 12 h, 1 µM, compound concentration 1 uM, replicate 1
[2] = 12 h, 1 µM, compound concentration 1 uM, replicate 2
[3] = 12 h, 10 µM, compound concentration 10 uM, replicate 1
[4] = 12 h, 10 µM, compound concentration 10 uM, replicate 2
[5] = 24 h, 1 µM, compound concentration 1 uM, replicate 1
[6] = 24 h, 1 µM, compound concentration 1 uM, replicate 2
[7] = 24 h, 10 µM, compound concentration 10 uM, replicate 1
[8] = 24 h, 10 µM, compound concentration 10 uM, replicate 2
[9] = 48 h, 1 µM, compound concentration 1 uM, replicate 1
[10] = 48 h, 1 µM, compound concentration 1 uM, replicate 2
[11] = 48 h, 10 µM, compound concentration 10 uM, replicate 1
[12] = 48 h, 10 µM, compound concentration 10 uM, replicate 2

## O=C1COc2nccc(-c3ccccc3F)c2CN1Cc1cc(C(F)(F)F)cc(C(F)(F)F)c1
[1]
  Population Apoptotic (%): 52%
  Population Fragmented Nuclei (%): 19%
  Population Healthy Nuclei (%): 72%
  Population Hoechst High Intensity Objects (%): 4%
  Population Membrane Permeable-Phenotype (%): 6%
  Population Mitochondria Different-Phenotype (%): 2%
  Population Mitotic Cells (%): 47%
  Population Normal (%): 95%
  Population Pyknosed Nuclei (%): 8%
  Population Tubulin-Different-Phenotype (%): 4%
  Total Cell Count: 252
[2]
  Population Apoptotic (%): 77%
  Population Fragmented Nuclei (%): 23%
  Population Healthy Nuclei (%): 67%
  Population Hoechst High Intensity Objects (%): 2%
  Population Membrane Permeable-Phenotype (%): 15%
  Population Mitochondria Different-Phenotype (%): 9%
  Population Mitotic Cells (%): 22%
  Population Normal (%): 97%
  Population Tubulin-Different-Phenotype (%): 11%
  Total Cell Count: 108
[3]
  Population Apoptotic (%): 70%
  Population Fragmented Nuclei (%): 36%
  Population Healthy Nuclei (%): 47%
  Population Hoechst High Intensity Objects (%): 3%
  Population Membrane Permeable-Phenotype (%): 25%
  Population Mitochondria Different-Phenotype (%): 27%
  Population Mitotic Cells (%): 29%
  Population Normal (%): 96%
  Population Pyknosed Nuclei (%): 16%
  Population Tubulin-Different-Phenotype (%): 25%
  Total Cell Count: 200
[4]
  Population Apoptotic (%): 100%
  Population Fragmented Nuclei (%): 16%
  Population Healthy Nuclei (%): 76%
  Population Hoechst High Intensity Objects (%): 5%
  Population Membrane Permeable-Phenotype (%): 17%
  Population Mitochondria Different-Phenotype (%): 23%
  Population Mitotic Cells (%): 0%
  Population Normal (%): 94%
  Population Pyknosed Nuclei (%): 7%
  Population Tubulin-Different-Phenotype (%): 13%
  Total Cell Count: 112
[5]
  Population Apoptotic (%): 86%
  Population Fragmented Nuclei (%): 17%
  Population Healthy Nuclei (%): 74%
  Population Hoechst High Intensity Objects (%): 3%
  Population Membrane Permeable-Phenotype (%): 8%
  Population Mitochondria Different-Phenotype (%): 3%
  Population Mitotic Cells (%): 13%
  Population Normal (%): 96%
  Population Pyknosed Nuclei (%): 8%
  Population Tubulin-Different-Phenotype (%): 3%
  Total Cell Count: 291
[6]
  Population Apoptotic (%): 83%
  Population Fragmented Nuclei (%): 18%
  Population Healthy Nuclei (%): 76%
  Population Hoechst High Intensity Objects (%): 4%
  Population Membrane Permeable-Phenotype (%): 12%
  Population Mitochondria Different-Phenotype (%): 7%
  Population Mitotic Cells (%): 16%
  Population Normal (%): 95%
  Population Pyknosed Nuclei (%): 5%
  Population Tubulin-Different-Phenotype (%): 5%
  Total Cell Count: 121
[7]
  Population Apoptotic (%): 58%
  Population Fragmented Nuclei (%): 36%
  Population Healthy Nuclei (%): 43%
  Population Hoechst High Intensity Objects (%): 5%
  Population Membrane Permeable-Phenotype (%): 21%
  Population Mitochondria Different-Phenotype (%): 22%
  Population Mitotic Cells (%): 41%
  Population Normal (%): 94%
  Population Pyknosed Nuclei (%): 19%
  Population Tubulin-Different-Phenotype (%): 17%
  Total Cell Count: 210
[8]
  Population Apoptotic (%): 100%
  Population Fragmented Nuclei (%): 21%
  Population Healthy Nuclei (%): 70%
  Population Membrane Permeable-Phenotype (%): 13%
  Population Mitochondria Different-Phenotype (%): 19%
  Population Mitotic Cells (%): 0%
  Population Pyknosed Nuclei (%): 8%
  Population Tubulin-Different-Phenotype (%): 7%
  Total Cell Count: 126
[9]
  Population Apoptotic (%): 84%
  Population Fragmented Nuclei (%): 16%
  Population Healthy Nuclei (%): 74%
  Population Hoechst High Intensity Objects (%): 3%
  Population Membrane Permeable-Phenotype (%): 5%
  Population Mitochondria Different-Phenotype (%): 3%
  Population Mitotic Cells (%): 15%
  Population Normal (%): 96%
  Population Pyknosed Nuclei (%): 9%
  Population Tubulin-Different-Phenotype (%): 3%
  Total Cell Count: 425
[10]
  Population Apoptotic (%): 76%
  Population Fragmented Nuclei (%): 19%
  Population Healthy Nuclei (%): 69%
  Population Membrane Permeable-Phenotype (%): 8%
  Population Mitochondria Different-Phenotype (%): 5%
  Population Mitotic Cells (%): 23%
  Population Pyknosed Nuclei (%): 10%
  Total Cell Count: 166
[11]
  Population Apoptotic (%): 61%
  Population Fragmented Nuclei (%): 35%
  Population Healthy Nuclei (%): 46%
  Population Hoechst High Intensity Objects (%): 4%
  Population Membrane Permeable-Phenotype (%): 20%
  Population Mitochondria Different-Phenotype (%): 17%
  Population Mitotic Cells (%): 38%
  Population Normal (%): 95%
  Population Pyknosed Nuclei (%): 17%
  Population Tubulin-Different-Phenotype (%): 11%
  Total Cell Count: 236
[12]
  Population Apoptotic (%): 85%
  Population Fragmented Nuclei (%): 25%
  Population Healthy Nuclei (%): 60%
  Population Membrane Permeable-Phenotype (%): 12%
  Population Mitochondria Different-Phenotype (%): 12%
  Population Mitotic Cells (%): 14%
  Population Pyknosed Nuclei (%): 14%
  Population Tubulin-Different-Phenotype (%): 3%
  Total Cell Count: 151

## CN(C)CCCc1cc(C(=O)Nc2ccc(-c3ccncc3)cc2)ccc1O.Cl.Cl
[1]
  Population Apoptotic (%): 89%
  Population Fragmented Nuclei (%): 29%
  Population Healthy Nuclei (%): 60%
  Population Hoechst High Intensity Objects (%): 2%
  Population Membrane Permeable-Phenotype (%): 6%
  Population Mitochondria Different-Phenotype (%): 0%
  Population Mitotic Cells (%): 10%
  Population Normal (%): 97%
  Population Pyknosed Nuclei (%): 9%
  Population Tubulin-Different-Phenotype (%): 3%
  Total Cell Count: 199
[2]
  Population Apoptotic (%): 100%
  Population Fragmented Nuclei (%): 10%
  Population Healthy Nuclei (%): 75%
  Population Hoechst High Intensity Objects (%): 0%
  Population Membrane Permeable-Phenotype (%): 2%
  Population Mitochondria Different-Phenotype (%): 1%
  Population Mitotic Cells (%): 0%
  Population Normal (%): 99%
  Population Pyknosed Nuclei (%): 13%
  Population Tubulin-Different-Phenotype (%): 0%
  Total Cell Count: 124
[3]
  Population Apoptotic (%): 77%
  Population Fragmented Nuclei (%): 28%
  Population Healthy Nuclei (%): 62%
  Population Hoechst High Intensity Objects (%): 4%
  Population Membrane Permeable-Phenotype (%): 7%
  Population Mitochondria Different-Phenotype (%): 1%
  Population Mitotic Cells (%): 22%
  Population Normal (%): 95%
  Population Pyknosed Nuclei (%): 9%
  Population Tubulin-Different-Phenotype (%): 2%
  Total Cell Count: 237
[4]
  Population Apoptotic (%): 42%
  Population Fragmented Nuclei (%): 24%
  Population Healthy Nuclei (%): 63%
  Population Hoechst High Intensity Objects (%): 1%
  Population Membrane Permeable-Phenotype (%): 4%
  Population Mitochondria Different-Phenotype (%): 8%
  Population Mitotic Cells (%): 57%
  Population Normal (%): 98%
  Population Pyknosed Nuclei (%): 12%
  Total Cell Count: 113
[5]
  Population Apoptotic (%): 100%
  Population Fragmented Nuclei (%): 28%
  Population Healthy Nuclei (%): 65%
  Population Hoechst High Intensity Objects (%): 2%
  Population Membrane Permeable-Phenotype (%): 5%
  Population Mitochondria Different-Phenotype (%): 2%
  Population Mitotic Cells (%): 0%
  Population Normal (%): 97%
  Population Pyknosed Nuclei (%): 6%
  Population Tubulin-Different-Phenotype (%): 3%
  Total Cell Count: 247
[6]
  Population Apoptotic (%): 94%
  Population Fragmented Nuclei (%): 11%
  Population Healthy Nuclei (%): 77%
  Population Hoechst High Intensity Objects (%): 4%
  Population Membrane Permeable-Phenotype (%): 7%
  Population Mitochondria Different-Phenotype (%): 5%
  Population Mitotic Cells (%): 5%
  Population Normal (%): 95%
  Population Pyknosed Nuclei (%): 11%
  Population Tubulin-Different-Phenotype (%): 5%
  Total Cell Count: 178
[7]
  Population Apoptotic (%): 72%
  Population Fragmented Nuclei (%): 28%
  Population Healthy Nuclei (%): 58%
  Population Hoechst High Intensity Objects (%): 4%
  Population Membrane Permeable-Phenotype (%): 6%
  Population Mitochondria Different-Phenotype (%): 3%
  Population Mitotic Cells (%): 27%
  Population Normal (%): 95%
  Population Pyknosed Nuclei (%): 13%
  Population Tubulin-Different-Phenotype (%): 1%
  Total Cell Count: 257
[8]
  Population Apoptotic (%): 66%
  Population Fragmented Nuclei (%): 21%
  Population Healthy Nuclei (%): 63%
  Population Hoechst High Intensity Objects (%): 0%
  Population Membrane Permeable-Phenotype (%): 4%
  Population Mitochondria Different-Phenotype (%): 8%
  Population Mitotic Cells (%): 33%
  Population Normal (%): 100%
  Population Pyknosed Nuclei (%): 15%
  Population Tubulin-Different-Phenotype (%): 2%
  Total Cell Count: 118
[9]
  Population Apoptotic (%): 88%
  Population Fragmented Nuclei (%): 25%
  Population Healthy Nuclei (%): 69%
  Population Hoechst High Intensity Objects (%): 3%
  Population Membrane Permeable-Phenotype (%): 5%
  Population Mitochondria Different-Phenotype (%): 3%
  Population Mitotic Cells (%): 11%
  Population Normal (%): 96%
  Population Pyknosed Nuclei (%): 5%
  Population Tubulin-Different-Phenotype (%): 3%
  Total Cell Count: 338
[10]
  Population Apoptotic (%): 93%
  Population Fragmented Nuclei (%): 15%
  Population Healthy Nuclei (%): 71%
  Population Membrane Permeable-Phenotype (%): 7%
  Population Mitotic Cells (%): 6%
  Population Pyknosed Nuclei (%): 13%
  Population Tubulin-Different-Phenotype (%): 4%
  Total Cell Count: 259
[11]
  Population Apoptotic (%): 74%
  Population Fragmented Nuclei (%): 25%
  Population Healthy Nuclei (%): 61%
  Population Hoechst High Intensity Objects (%): 5%
  Population Membrane Permeable-Phenotype (%): 5%
  Population Mitochondria Different-Phenotype (%): 3%
  Population Mitotic Cells (%): 25%
  Population Normal (%): 94%
  Population Pyknosed Nuclei (%): 12%
  Population Tubulin-Different-Phenotype (%): 5%
  Total Cell Count: 352
[12]
  Population Apoptotic (%): 68%
  Population Fragmented Nuclei (%): 20%
  Population Healthy Nuclei (%): 63%
  Population Hoechst High Intensity Objects (%): 4%
  Population Membrane Permeable-Phenotype (%): 13%
  Population Mitochondria Different-Phenotype (%): 8%
  Population Mitotic Cells (%): 32%
  Population Normal (%): 95%
  Population Pyknosed Nuclei (%): 16%
  Population Tubulin-Different-Phenotype (%): 9%
  Total Cell Count: 160
